Source: PubChem BioAssay
This is a sample that favours compounds with a hit; in the whole collection about 2.5% have one here.
ABHD4 inh: ABHD4 inhibitors, primary screen, biochemical, fluorescence polarization, mouse. (Lyso)-N-acylphosphatidylethanolamine lipase (Mus musculus), Q8VD66. purified mABHD4, FP-Rh probe fluorescence polarization. inhibition, % at 8.92 µM. actives 0.54% (n = 370,000). AID 720543, 2013;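 active = inhibition exceeding the mean over every tested compound plus 3 SD, cut at about 30% in these data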
Target sequence (Q8VD66 whole entry, looked up): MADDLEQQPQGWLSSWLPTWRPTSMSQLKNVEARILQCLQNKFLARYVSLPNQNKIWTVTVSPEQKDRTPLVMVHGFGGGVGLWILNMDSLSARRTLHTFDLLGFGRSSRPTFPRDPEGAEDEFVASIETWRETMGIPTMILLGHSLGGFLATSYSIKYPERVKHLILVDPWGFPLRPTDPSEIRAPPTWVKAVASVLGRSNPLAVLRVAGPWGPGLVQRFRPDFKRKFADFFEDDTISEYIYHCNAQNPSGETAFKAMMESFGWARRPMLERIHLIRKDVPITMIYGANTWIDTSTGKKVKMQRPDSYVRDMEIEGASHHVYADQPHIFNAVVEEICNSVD
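Material: mouse ABHD4 enzyme, wild type; Benchmarks: S159A mutant high control, sample median low control; Buffer or medium: HEPES pH 7.0, NaCl, Pluronic buffer; Signal: fluorescence polarization; Read-out: percent inhibition of probe binding, normalized to plate controls; Timing: pre-incubation 45 min, probe exposure 60 min, at 25 °C; Dosing: 8.92 µM, single dose.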
PRMT1 FP inh: PRMT1 methyltransferase inhibitors, primary screen, biochemical, fluorescence polarization; recombinant PRMT1, activity-based probe fluorescence polarization; actives 1.3% (n = 370,000); inhibition, % at 2.79 µM; Protein arginine N-methyltransferase 1 (Homo sapiens), Q99873;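 active = inhibition above about 21% made by adding two undisclosed values, limit read from the data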
Target sequence (Q99873 whole entry, looked up): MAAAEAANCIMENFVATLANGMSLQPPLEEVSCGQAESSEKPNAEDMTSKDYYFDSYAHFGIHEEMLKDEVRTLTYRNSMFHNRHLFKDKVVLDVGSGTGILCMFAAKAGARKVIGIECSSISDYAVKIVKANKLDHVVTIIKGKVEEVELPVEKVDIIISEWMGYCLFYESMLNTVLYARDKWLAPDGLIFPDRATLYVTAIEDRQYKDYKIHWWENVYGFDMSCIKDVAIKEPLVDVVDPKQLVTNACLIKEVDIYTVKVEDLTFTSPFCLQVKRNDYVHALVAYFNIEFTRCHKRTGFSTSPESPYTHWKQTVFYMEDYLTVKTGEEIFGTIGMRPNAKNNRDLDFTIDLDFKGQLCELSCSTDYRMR
SIAE inh: human SIAE inhibitors, primary screen, biochemical, fluorescence polarization, FP-Rh probe, 1536-well HTS; SIAE FP-Rh probe binding; AID 1053197, 2014; actives 0.69% (n = 370,000); Sialate O-acetylesterase (Homo sapiens), Q9HAT2; inhibition, % at 9.66 µM;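 active = inhibition above a cutoff: mean of compounds within the control limits plus 3 SD of those, cut at about 17% in these data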
TCR-CD3 inh: inhibitors of human TCR-CD3 interaction, primary screen, biochemical, fluorescence, TAMRA-labeled TCR probe; T-cell receptor (TCR); inhibition, % at 9.4 µM; actives 0.37% (n = 360,000); AID 651800, 2012; in the data active = inhibition above about 19%;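 note: recombinant mutant TCR 2C K166C tagged with TAMRA read by polarization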
HTRA1 inh: HTRA1 serine protease inhibitors, primary screen, biochemical, fluorescence polarization, HTS; actives 0.5% (n = 340,000); inhibition, % at 5.96 µM; recombinant HTRA1, FP-rhodamine activity-based probe; AID 504803, 2011; Q92743; in the data active = inhibition above about 36%
PRMT1 confirm: PRMT1 methyltransferase inhibitors, confirmation, biochemical, fluorescence polarization, triplicate | AID 687036, 2013 | recombinant His-PRMT1, activity-based probe fluorescence polarization | actives 42% (n = 3,300) | inhibition, % at 2.79 µM | shares compounds with PRMT1 FP inh;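 active = mean inhibition across replicates above the hit cutoff derived for the earlier primary screen, cut at about 22% in these data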
Of the large screens only hits and unclear results are named; the others gave an inactive call (follow-up assays come after a bar, where shown).

CC(=O)Nc1ccc(NC(=O)c2nc(S(=O)(=O)Cc3ccccc3)ncc2Cl)cc1	PRMT1 FP inh 30 | PRMT1 confirm 23
CCOc1ccc(CNc2ccc3c(c2)ncn3C)cc1	none
CC(C)OCCCNC(=S)Nc1ccc(S(N)(=O)=O)cc1	PRMT1 FP inh 40.1 | PRMT1 confirm 58.5
Cn1nc(-c2ccc(OCC(N)=O)cc2)c2ccccc2c1=O	none
Cc1cccc2sc(NNC(=O)c3ccc4c(c3)OCCO4)nc12	PRMT1 FP inh 28 | PRMT1 confirm inactive
COC(=O)c1ccc(N2C(=O)CC(Sc3n[nH]c(C)n3)C2=O)cc1 (stereo unspecified)	PRMT1 FP inh 44.3 | PRMT1 confirm 49.9
Cc1ccc(S(=O)(=O)/N=S(/c2ccccc2)C(C)C)cc1 (stereo unspecified)	PRMT1 FP inh 35 | PRMT1 confirm 70
S=C(NCc1ccccc1)NNc1nc2ccccc2[nH]1	PRMT1 FP inh 39 | PRMT1 confirm 67
COc1ccc(OC)c(S(=O)(=O)N2CCCC(C(=O)Nc3c(C)n(C)n(-c4ccccc4)c3=O)C2)c1 (stereo unspecified)	none (no result: TCR-CD3 inh, HTRA1 inh)
S=C(NCc1ccco1)NCc1ccco1	PRMT1 FP inh 26.7 | PRMT1 confirm inactive
COc1ccc(CN2C[C@]3(C=C(C)Cn4c(=O)n(-c5ccccc5)c(=O)n43)N=C2NC(=O)c2ccccc2)c(OC)c1	none (no result: TCR-CD3 inh, HTRA1 inh)
CCOC(=O)c1c(C)[nH]sc1=S	none
CC1(C)Cc2ccccc2C(=O)N1	none
c1cc2c(cc1NC1CCCCCC1)OCO2	PRMT1 FP inh 34.7 | PRMT1 confirm 31.8
Cc1ccccc1N1C(=O)CC(N2CCC(C(N)=O)CC2)C1=O (stereo unspecified)	PRMT1 FP inh 73 | PRMT1 confirm inactive
CS(=O)(=O)c1ncc(Cl)c(C(=O)Nc2ccc3ccccc3c2)n1	PRMT1 FP inh 50 | PRMT1 confirm 35
COC(=O)c1c(NC(=O)CCC(=O)O)sc(Cc2ccccc2)c1C	none
CCN(CC)CCSc1nc(O)c(Cc2ccccc2)c(=O)n1-c1ccccc1	none
Cc1ccc(/C=N/N2CCN(Cc3cccc4ccccc34)CC2)o1	PRMT1 FP inh 26 | PRMT1 confirm inactive
Cc1c(Cc2ccccc2)sc(NC(=O)Cc2ccccc2)c1C(N)=O	PRMT1 FP inh 29 | PRMT1 confirm inactive
CC1(C)CC(=O)N(CC(=O)N2CCN(Cc3ccccc3)CC2)c2ccccc2S1(=O)=O	none (no result: TCR-CD3 inh, HTRA1 inh)
CCOC(=O)CC(=O)CSc1ncnc2c1nnn2-c1ccc(F)cc1	PRMT1 FP inh 51.1 | PRMT1 confirm 92.2
Cc1[nH]n(-c2ccccc2)c(=S)c1C=NCCCN=Cc1c(C)[nH]n(-c2ccccc2)c1=S	PRMT1 FP inh 80.8 | PRMT1 confirm 44.4
O=C(COC(=O)c1cc(-c2ccc(Cl)s2)nc2ccccc12)NCc1ccco1	PRMT1 FP inh 29.7 | PRMT1 confirm inactive
O=C(CNCc1ccccc1[N+](=O)[O-])N1CCC2(CC1)OCCO2	none (no result: TCR-CD3 inh, HTRA1 inh)
COCc1cccc(-c2csc(C(O)c3ccc(F)c(F)c3)n2)c1 (stereo unspecified)	PRMT1 FP inh 52.2 (no result: HTRA1 inh) | PRMT1 confirm inactive
COC(=O)[C@]12C[C@H](CC(=O)NCC3CCCCC3)C(=O)N(Cc3ccco3)C1=C[C@H](COCc1ccccc1)O[C@@H]2C	none (no result: TCR-CD3 inh, HTRA1 inh)
O=c1c(-c2ccc(O)cc2)coc2cc(O)cc(O)c12	none
O=C(CSc1nnc(COc2ccccc2)n1Cc1ccco1)NCc1ccco1	PRMT1 FP inh 28.9 | PRMT1 confirm inactive
CCCCCCCCN1CN2Cc3cc(F)ccc3C2CS1(=O)=O (stereo unspecified)	none (no result: TCR-CD3 inh, HTRA1 inh)
NS(=O)(=O)c1cccc(NC(=O)CSc2ncnc3ccccc23)c1	PRMT1 FP inh 37 | PRMT1 confirm inactive
COc1cc(N2C(=O)C=CC2=O)ccc1N1C(=O)C=CC1=O	PRMT1 FP inh 91 | PRMT1 confirm 87
COc1ccccc1CN(C)C(=O)C1CCCN(c2nc3ccccc3o2)C1 (stereo unspecified)	none (no result: TCR-CD3 inh, HTRA1 inh)
CCOc1ccc(N(CC(=O)NC2CCCC2)C(=O)Cn2nnc(-c3ccc(C)o3)n2)cc1	none
CSc1ccc(-c2cnc(N3CCC(C(N)=O)CC3)s2)cc1	none (no result: TCR-CD3 inh, HTRA1 inh)
Cc1cccc(NC(=O)C(NS(=O)(=O)c2ccc3c(c2)CCC(=O)N3)c2ccccc2)n1 (stereo unspecified)	PRMT1 FP inh 47 | PRMT1 confirm 48
CC(C)CNc1cccc2c1S(=O)(=O)N[C@@H](Cc1ccccc1)CO2	none (no result: HTRA1 inh)
O=C(c1cccc(Cl)c1)C1CCCN(C(=O)c2ccoc2)C1 (stereo unspecified)	none
CCCCC(=O)N1CCC(NS(=O)(=O)c2ccc3c(c2)CCN3C(C)=O)CC1	none (no result: TCR-CD3 inh, HTRA1 inh)
Nn1c(SCC(=O)Nc2ccc(OCc3ccccc3)cc2)nnc1-c1cc(-c2ccc(Cl)cc2)n[nH]1	none (no result: TCR-CD3 inh, HTRA1 inh)
COC(=O)c1ccc(Cn2ccc3ccc(-c4ccc5ccn(C(=O)C6CCCCC6)c5c4)cc32)cc1	none (no result: TCR-CD3 inh, HTRA1 inh)
CCN(CC)CCCNc1ccc2ncn3c4ccc(O)cc4c(=O)c1c23	PRMT1 FP inh 116 | PRMT1 confirm 133
CN1/C(=C/C(=O)C2CCC2)Sc2ccccc21	PRMT1 FP inh 62.7 | PRMT1 confirm inactive
CNc1ccccc1/C(O)=C(\C#N)C(=O)NCc1cccs1	none (no result: TCR-CD3 inh, HTRA1 inh)
O=C(Nc1cccc(C(F)(F)F)c1)/C(=C\c1ccco1)NC(=O)c1cccs1	none
COc1cc(C(=O)CCN2CCC(c3ccccc3)C2)cc(OC)c1OC (stereo unspecified)	PRMT1 FP inh 31.6 | PRMT1 confirm inactive
CC(=O)c1c(C)[nH]c(C(=O)Nc2cccc(C#N)c2)c1C	none
Cc1ccc(-c2cc3nc(-c4ccco4)cc(N4CCN(Cc5ccoc5)CC4)n3n2)cc1	PRMT1 FP inh 26.7 (no result: TCR-CD3 inh, HTRA1 inh) | PRMT1 confirm inactive
CC(=O)Oc1ccc(N2C(=O)C3C4C=CC(CO)(O4)C3C2=O)cc1 (stereo unspecified)	PRMT1 FP inh 85 | PRMT1 confirm 79
Cc1sc(Cc2nc(O)cs2)nc1-c1ccccc1	PRMT1 FP inh 58.0 (no result: HTRA1 inh) | PRMT1 confirm inactive
COc1ccc(COC[C@H](C)N2C[C@@H](C)[C@H](CN(C)S(=O)(=O)c3ccc(F)cc3)OCCCC[C@H](C)Oc3ccc(NC(=O)Nc4ccccc4)cc3C2=O)cc1	none (no result: TCR-CD3 inh, HTRA1 inh)
